Experimental data as given in ChEMBL document CHEMBL3352414, “Structure based inhibitor design targeting glycogen phosphorylase B. Virtual screening, synthesis, biochemical and biological assessment of novel N-acyl-β-d-glucopyranosylamines” (Bioorg Med Chem, 2014).

Columns and labels:
[1] = molecular target: T1, Glycogen phosphorylase, liver form (Homo sapiens, UniProt P06737); experiment: Inhibition of glycogen phosphorylase a (unknown origin)
T1 sequence (P06737 whole entry): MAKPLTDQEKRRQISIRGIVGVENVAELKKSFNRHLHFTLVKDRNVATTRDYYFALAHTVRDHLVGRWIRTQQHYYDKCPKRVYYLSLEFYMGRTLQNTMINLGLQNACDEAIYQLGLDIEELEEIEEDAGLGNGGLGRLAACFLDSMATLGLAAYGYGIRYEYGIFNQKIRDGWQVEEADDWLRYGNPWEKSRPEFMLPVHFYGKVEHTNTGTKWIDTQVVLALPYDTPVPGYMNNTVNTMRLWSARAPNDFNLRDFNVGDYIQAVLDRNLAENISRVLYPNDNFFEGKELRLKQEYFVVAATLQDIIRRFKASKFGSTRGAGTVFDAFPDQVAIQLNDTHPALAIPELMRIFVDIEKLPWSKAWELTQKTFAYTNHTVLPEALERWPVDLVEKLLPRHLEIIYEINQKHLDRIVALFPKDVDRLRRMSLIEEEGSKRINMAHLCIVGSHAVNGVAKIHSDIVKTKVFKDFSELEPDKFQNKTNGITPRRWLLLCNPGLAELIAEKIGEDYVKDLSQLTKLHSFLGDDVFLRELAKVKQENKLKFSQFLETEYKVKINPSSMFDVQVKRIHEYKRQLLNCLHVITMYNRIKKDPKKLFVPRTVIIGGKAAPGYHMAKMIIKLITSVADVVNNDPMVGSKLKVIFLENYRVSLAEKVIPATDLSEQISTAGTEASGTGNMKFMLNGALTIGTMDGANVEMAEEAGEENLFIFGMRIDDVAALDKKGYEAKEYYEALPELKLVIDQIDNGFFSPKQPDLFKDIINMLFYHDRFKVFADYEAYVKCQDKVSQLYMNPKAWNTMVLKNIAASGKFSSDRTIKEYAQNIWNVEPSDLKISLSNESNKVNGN

[2] = Permeability in human Caco2 cells; assay type: ADME, cell-based; settings: Caco-2, read-out: permeability
[3] = Octanol water partition coefficient, logP of the compound; assay type: physicochemical
[4] = molecular target: T2, Glycogen phosphorylase, muscle form (Oryctolagus cuniculus, UniProt P00489); experiment: Inhibition of rabbit skeletal muscle glycogen phosphorylase b assessed as inorganic phosphate release; settings: read-out: Ki
T2 sequence (P00489 whole entry): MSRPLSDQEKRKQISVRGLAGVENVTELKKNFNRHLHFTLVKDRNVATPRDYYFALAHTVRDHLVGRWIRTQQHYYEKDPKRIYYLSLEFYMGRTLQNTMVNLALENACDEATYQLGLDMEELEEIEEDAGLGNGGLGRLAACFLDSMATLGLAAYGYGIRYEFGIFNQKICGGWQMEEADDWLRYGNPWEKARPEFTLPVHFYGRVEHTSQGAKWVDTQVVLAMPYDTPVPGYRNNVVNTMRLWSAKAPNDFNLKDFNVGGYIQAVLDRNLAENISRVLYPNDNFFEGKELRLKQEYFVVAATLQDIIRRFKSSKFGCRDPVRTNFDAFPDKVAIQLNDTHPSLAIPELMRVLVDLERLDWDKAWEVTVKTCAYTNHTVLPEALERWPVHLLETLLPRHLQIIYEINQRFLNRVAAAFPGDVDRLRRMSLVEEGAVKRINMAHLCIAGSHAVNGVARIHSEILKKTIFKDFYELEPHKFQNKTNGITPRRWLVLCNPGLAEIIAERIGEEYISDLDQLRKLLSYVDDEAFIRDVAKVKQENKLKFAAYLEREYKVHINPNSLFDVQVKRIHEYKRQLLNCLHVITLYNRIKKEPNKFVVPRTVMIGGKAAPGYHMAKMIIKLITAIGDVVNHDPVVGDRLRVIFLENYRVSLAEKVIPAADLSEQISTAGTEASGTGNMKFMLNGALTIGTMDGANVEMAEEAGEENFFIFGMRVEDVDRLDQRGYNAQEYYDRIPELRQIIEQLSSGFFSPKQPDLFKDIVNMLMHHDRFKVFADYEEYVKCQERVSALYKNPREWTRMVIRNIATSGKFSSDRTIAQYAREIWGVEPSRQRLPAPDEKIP

[5] = molecular target: T3, Glycogen phosphorylase, liver form (Rattus norvegicus) (UniProt P09811); experiment: Inhibition of glycogen phosphorylase a in Wistar rat hepatocytes assessed as effect on conversion of GPa to GPb forms by measuring GPa level at 20 uM after 30 mins relative to 5 mM glucose; assay type: cell-based; design: scale not given: the % may be the effect or the level left; settings: Hepatocyte
T3 sequence (whole entry): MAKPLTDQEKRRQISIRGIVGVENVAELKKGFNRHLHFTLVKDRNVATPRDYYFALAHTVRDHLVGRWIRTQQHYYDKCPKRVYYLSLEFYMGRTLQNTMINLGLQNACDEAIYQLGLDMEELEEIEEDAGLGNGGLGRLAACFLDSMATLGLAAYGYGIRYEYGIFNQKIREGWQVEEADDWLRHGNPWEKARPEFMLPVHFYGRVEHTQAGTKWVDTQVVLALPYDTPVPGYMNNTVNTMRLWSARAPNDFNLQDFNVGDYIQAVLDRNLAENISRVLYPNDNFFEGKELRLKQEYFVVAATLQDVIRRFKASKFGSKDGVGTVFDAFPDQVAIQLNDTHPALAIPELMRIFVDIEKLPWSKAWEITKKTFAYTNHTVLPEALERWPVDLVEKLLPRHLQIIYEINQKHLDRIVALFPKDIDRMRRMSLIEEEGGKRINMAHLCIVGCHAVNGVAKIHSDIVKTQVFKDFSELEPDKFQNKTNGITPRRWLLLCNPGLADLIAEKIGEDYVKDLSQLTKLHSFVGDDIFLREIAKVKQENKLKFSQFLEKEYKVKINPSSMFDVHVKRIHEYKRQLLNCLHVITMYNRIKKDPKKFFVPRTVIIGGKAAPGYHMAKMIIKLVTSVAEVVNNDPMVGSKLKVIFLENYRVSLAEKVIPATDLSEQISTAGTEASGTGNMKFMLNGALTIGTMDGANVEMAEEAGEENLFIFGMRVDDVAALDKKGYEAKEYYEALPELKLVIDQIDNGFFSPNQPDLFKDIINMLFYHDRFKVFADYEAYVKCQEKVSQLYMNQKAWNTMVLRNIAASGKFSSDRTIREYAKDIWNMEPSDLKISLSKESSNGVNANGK
Outline: (§1)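 Hepatocytes from male Wistar rats (200-300 g), isolated by collagenase perfusion, seeded at 6 x 10⁴ cells/cm² in MEM with 5% calf serum. After attachment they were cultured 24 h in serum-free MEM with 5 mM glucose, 10 nM dexamethasone and 1 nM insulin. Agents were added 1 h after the medium change and incubated 30 min. Cells were snap frozen, and GPa activity was read by coupling to glucose 6-phosphate dehydrogenase. Values are % of the 5 mM glucose control (with or without 9 mM 5-thioglucose); means ± SEM, n=5 preparations; paired t-test.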

[6] = molecular target: T3, Glycogen phosphorylase, liver form (Rattus norvegicus); experiment: Inhibition of glycogen phosphorylase a in Wistar rat hepatocytes assessed as effect on conversion of GPa to GPb forms by measuring GPa level at 2 uM after 30 mins relative to 5 mM glucose; assay type: cell-based; design: scale not given: the % may be the effect or the level left; settings: Hepatocyte; outline: as §1
[7] = molecular target: T3, Glycogen phosphorylase, liver form (Rattus norvegicus); experiment: Inhibition of glycogen phosphorylase a in Wistar rat hepatocytes assessed as effect on conversion of GPa to GPb forms by measuring GPa level at 9 mM after 30 mins relative to 5 mM glucose; assay type: cell-based; design: scale not given: the % may be the effect or the level left; settings: Hepatocyte; outline: as §1
[8] = molecular target: T4, Glycogen phosphorylase, muscle form (Homo sapiens, UniProt P11217); experiment: Inhibition of glycogen phosphorylase b (unknown origin)
T4 sequence (P11217 whole entry): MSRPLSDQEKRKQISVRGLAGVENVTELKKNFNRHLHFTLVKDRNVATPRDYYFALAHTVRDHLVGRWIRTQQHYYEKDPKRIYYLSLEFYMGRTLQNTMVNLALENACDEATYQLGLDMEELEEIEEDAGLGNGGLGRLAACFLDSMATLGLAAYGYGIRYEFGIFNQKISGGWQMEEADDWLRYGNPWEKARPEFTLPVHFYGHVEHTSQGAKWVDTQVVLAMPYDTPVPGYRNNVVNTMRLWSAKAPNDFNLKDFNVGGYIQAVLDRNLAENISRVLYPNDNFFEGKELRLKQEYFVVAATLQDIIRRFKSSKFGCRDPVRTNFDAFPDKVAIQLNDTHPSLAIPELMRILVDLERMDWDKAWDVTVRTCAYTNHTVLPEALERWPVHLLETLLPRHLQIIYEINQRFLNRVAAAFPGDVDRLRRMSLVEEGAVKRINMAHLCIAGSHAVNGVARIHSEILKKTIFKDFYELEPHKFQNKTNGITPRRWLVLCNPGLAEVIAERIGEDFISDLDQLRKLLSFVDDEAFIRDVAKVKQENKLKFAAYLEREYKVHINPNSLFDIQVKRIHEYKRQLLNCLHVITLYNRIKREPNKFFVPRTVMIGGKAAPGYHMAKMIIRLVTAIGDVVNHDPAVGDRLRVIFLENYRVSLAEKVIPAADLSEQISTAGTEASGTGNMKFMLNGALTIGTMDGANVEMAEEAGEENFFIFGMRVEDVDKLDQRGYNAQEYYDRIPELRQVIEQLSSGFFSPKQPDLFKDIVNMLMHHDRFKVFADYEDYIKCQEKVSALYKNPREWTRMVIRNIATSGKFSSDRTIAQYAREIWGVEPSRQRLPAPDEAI
Outline: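 Rabbit muscle GPb (5 μg/ml) was assayed at 30 °C in the glycogen-synthesis direction by measuring released inorganic phosphate. Buffer was 30 mM imidazole/HCl pH 6.8 with 60 mM KCl, 0.6 mM EDTA and 0.6 mM DTT. Glycogen 0.2% w/v and AMP 1 mM were held constant, with Glc-1-P at 2-20 mM and varied inhibitor. Enzyme and glycogen were preincubated 15 min, then Glc-1-P was added. Ki was obtained by non-linear regression of initial velocities.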

[9] = molecular target: T3, Glycogen phosphorylase, liver form (Rattus norvegicus); experiment: Inhibition of glycogen phosphorylase a in Wistar rat hepatocytes assessed as effect on conversion of GPa to GPb forms by measuring GPa level at 25 mM after 30 mins relative to 5 mM glucose; assay type: cell-based; design: scale not given: the % may be the effect or the level left; settings: Hepatocyte; outline: as §1
[10] = molecular target: T3, Glycogen phosphorylase, liver form (Rattus norvegicus); experiment: Inhibition of glycogen phosphorylase a in Wistar rat hepatocytes assessed as effect on conversion of GPa to GPb forms by measuring GPa level at 25 mM after 30 mins in presence of 9 mM 5-thioglucose relative to 5 mM glucose; assay type: cell-based; design: scale not given: the % may be the effect or the level left; settings: Hepatocyte; outline: as §1

SMILES	Papp [2] [×10⁻⁶ cm/s]	logP [3]	Ki [4] [µM]	Activity [5] [%]	Activity [6] [%]	also measured
O=C(NCCOCCOCCNC(=O)c1cc2cc(Cl)ccc2[nH]1)c1cc2cc(Cl)ccc2[nH]1	–	–	–	–	–	IC50 [1]: 0.006 µM
O=C[C@H](O)[C@@H](O)[C@H](O)[C@H](S)CO	–	–	–	–	–	Activity [7]: 106%
OC[C@H]1O[C@H](O[C@H]2[C@H](O)[C@@H](O)[C@@H](O[C@H]3[C@H](O)[C@@H](O)[C@@H](O[C@H]4[C@H](O)[C@@H](O)[C@@H](O[C@H]5[C@H](O)[C@@H](O)[C@@H](O[C@H]6[C@H](O)[C@@H](O)[C@@H](O[C@H]7[C@H](O)[C@@H](O)C(O)O[C@@H]7CO)O[C@@H]6CO)O[C@@H]5CO)O[C@@H]4CO)O[C@@H]3CO)O[C@@H]2CO)[C@H](O)[C@@H](O)[C@@H]1O (stereo partly drawn)	–	–	–	–	–	Ki [8]: 1000 µM
O=C(O)C1=C(C(=O)O)NC=CC1	–	–	–	–	–	Ki [8]: 0.0016 µM
OC[C@H]1OC(O)[C@H](O)[C@@H](O)[C@@H]1O (stereo partly drawn)	–	–	–	–	–	Activity [9]: 64.1%; Activity [10]: 78.7%
OC[C@H]1O[C@H](O)[C@H](O)[C@@H](O)[C@@H]1O	–	–	–	–	–	Ki [1]: 4900 µM
O=c1c(O)c(-c2ccc(O)c(O)c2)oc2cc(O)cc(O)c12 [QUERCETIN]	–	–	–	–	–	IC50 [1]: 4.8 µM
O=C(/C=C/c1ccc(-c2ccccc2)cc1)N[C@@H]1O[C@H](CO)[C@@H](O)[C@H](O)[C@H]1O	8.02	0.851	5.14	83.3	89.4	–

More lines, main results first:

Papp [2] [×10⁻⁶ cm/s]	logP [3]	Ki [4] [µM]	Activity [5] [%]	Activity [6] [%]	SMILES	also measured
5.09	-0.082	8.25	80.3	84.5	O=C(COc1ccc(-c2ccccc2)cc1)N[C@@H]1O[C@H](CO)[C@@H](O)[C@H](O)[C@H]1O	–
9.85	0.296	4.98	106	105	CC(C)c1ccc(/C=C/C(=O)N[C@@H]2O[C@H](CO)[C@@H](O)[C@H](O)[C@H]2O)cc1	–
9.51	0.208	48.7	100	93	O=C(CCCc1ccc2c(c1)CCCC2)N[C@@H]1O[C@H](CO)[C@@H](O)[C@H](O)[C@H]1O	–
